Reference: ChEMBL document CHEMBL2429863, “Cytotoxic deoxybenzoins and diphenylethylenes from Arundina graminifolia” (J Nat Prod, 2013)

What was measured:
Format in all cases: functional, cell-based
[1] = Cytotoxicity against human SH-SY5Y cells after 48 hrs by MTT assay
How it was run: (§1)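 Tumor cells from ATCC, grown in RPMI1640 or DMEM with 10% FBS at 37 °C, 5% CO2. Adherent cells plated and allowed to attach 12 h; suspension cells seeded just before dosing at 1 × 10^5 cells/mL. Compounds at various concentrations in triplicate for 48 h; paclitaxel positive control. MTT added for 4 h at 37 °C, then lysis with 20% SDS–50% DMF; formazan read colorimetrically.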

NB-4 = test: Cytotoxicity against human NB4 cells after 48 hrs by MTT assay; details: NB-4, 48 h; how it was run: as §1
MCF7 = test: Cytotoxicity against human MCF7 cells after 48 hrs by MTT assay; details: MCF7, 48 h; how it was run: as §1
PC-3 = test: Cytotoxicity against human PC3 cells after 48 hrs by MTT assay; details: PC-3, 48 h; how it was run: as §1
A549 = test: Cytotoxicity against human A549 cells after 48 hrs by MTT assay; details: A549, 48 h; how it was run: as §1

| SMILES | IC50 [1] [µM] | IC50 (NB-4) [µM] | IC50 (MCF7) [µM] | IC50 (PC-3) [µM] | IC50 (A549) [µM] |
| --- | --- | --- | --- | --- | --- |
| CC(=O)Oc1cc(CC(=O)c2ccccc2)cc2oc(C(C)C)cc(=O)c12 | > 10 | > 10 | > 10 | > 10 | > 10 |
| OCCc1c(O)cc(/C=C/c2cc(O)cc(O)c2)cc1O | 7.8 | 5.5 | 6.4 | 5.6 | 8.1 |
| COc1ccc(C(=O)Cc2cc(O)c(C(=O)CCC(C)C)c(O)c2)cc1 | > 10 | > 10 | > 10 | > 10 | > 10 |
| COc1cc(/C=C/c2cc(O)cc(O)c2)cc(O)c1CCO | 4.5 | 3.3 | 5.3 | 2.2 | 6.5 |
| CC(C)CCC(=O)c1c(O)cc(CC(=O)c2ccccc2)cc1O | 3.2 | 2.1 | 5.5 | 6.8 | 5.2 |
| COc1ccc(C(=O)Cc2cc(O)c3c(c2)OCC(C)=CC3=O)cc1 | > 10 | > 10 | > 10 | > 10 | > 10 |
| CC1=CC(=O)c2c(O)cc(CC(=O)c3ccc(O)cc3)cc2OC1 | 1.8 | 7.6 | 5.4 | 3.4 | 2.2 |
| COc1ccc(C(=O)Cc2cc(O)c3c(c2)OC(C)(C)CC3=O)cc1 | > 10 | > 10 | > 10 | > 10 | > 10 |
| COc1cc(/C=C/c2cc(O)c(CCO)c(O)c2)cc(OC)c1 | 6.2 | 4.8 | 5.9 | 8.7 | 5.5 |
| CC(=O)O[C@H]1C(=O)[C@@]2(C)[C@H]([C@H](OC(=O)c3ccccc3)[C@]3(O)C[C@H](OC(=O)[C@H](O)[C@@H](NC(=O)c4ccccc4)c4ccccc4)C(C)=C1C3(C)C)[C@]1(OC(C)=O)CO[C@@H]1C[C@@H]2O [PACLITAXEL] | 0.2 |  |  |  |  |
| COc1ccc(C(=O)Cc2cc(OC)c3c(c2)OC(C)(C)CC3=O)cc1 | > 10 | > 10 | 8.5 | > 10 | 6.4 |
| CC(C)c1cc(=O)c2c(O)cc(CC(=O)c3ccccc3)cc2o1 | > 10 | > 10 | > 10 | > 10 | > 10 |
